# Source: ChEMBL document CHEMBL4689842, “EUbOPEN Chemogenomics Library wave 1” (2021)
# Experiments:
# Fibroblast = assay: Incucyte cell viability with human fibroblast; type: toxicity, cell-based; conditions: 10 µM, compound concentration 10 uM; also: filed as whole numbers so only -1 and 0 and 1 occur
# HEK-293T = assay: Multiplex assay against HEK293T; type: toxicity, cell-based; conditions: human;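 as to Population Tubulin-Different-Phenotype (%): share of the cells with healthy nuclei that show this phenotype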
# Summary of the method: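 Imaging took place on a CQ1 microscope at 37°C and 5% CO2 once compound had been added to live cells stained at seeding with Hoechst33342, BioTracker Green Microtubule Cytoskeleton Dye, MitoTracker Red and Annexin V Alexa Fluor 680. CellPathfinder machine-learning gating classed cells as Hoechst high-intensity objects or normal cells, classed normal cells as having healthy, pyknosed or fragmented nuclei, and classed pyknosed cells as mitotic or apoptotic. Tubulin, mitochondrial-mass and membrane-permeability phenotypes are per cents of the healthy-nucleus cells.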
# [1] = 12 h, 1 µM, compound concentration 1 uM, replicate 1
# [2] = 12 h, 1 µM, compound concentration 1 uM, replicate 2
# [3] = 12 h, 10 µM, compound concentration 10 uM, replicate 1
# [4] = 12 h, 10 µM, compound concentration 10 uM, replicate 2
# [5] = 24 h, 1 µM, compound concentration 1 uM, replicate 1
# [6] = 24 h, 1 µM, compound concentration 1 uM, replicate 2
# [7] = 24 h, 10 µM, compound concentration 10 uM, replicate 1
# [8] = 24 h, 10 µM, compound concentration 10 uM, replicate 2
smiles,measurement,setting,value
Cc1c(Nc2ccc(S(=O)(=O)N3CCN(C)CC3)cc2F)nc2ccc(Nc3cnn(C4CC4)c3)cn2c1=O,Growth Rate,"Fibroblast; 0 h, replicate number 2, timepoint 0 hours",0
same,Growth Rate,"Fibroblast; 6 h, replicate number 1, timepoint 6 hours",0
same,Growth Rate,"Fibroblast; 12 h, replicate number 1, timepoint 12 hours",0
same,Growth Rate,"Fibroblast; 18 h, replicate number 1, timepoint 18 hours",0
same,Growth Rate,"Fibroblast; 24 h, replicate number 1, timepoint 24 hours",0
same,Growth Rate,"Fibroblast; 24 h, replicate number 2, timepoint 24 hours",1
same,Population Apoptotic (%),HEK-293T; [1],17%
same,Population Fragmented Nuclei (%),HEK-293T; [1],13%
same,Population Healthy Nuclei (%),HEK-293T; [1],52%
same,Population Hoechst High Intensity Objects (%),HEK-293T; [1],16%
same,Population Membrane Permeable-Phenotype (%),HEK-293T; [1],15%
same,Population Mitochondria Different-Phenotype (%),HEK-293T; [1],11%
same,Population Mitotic Cells (%),HEK-293T; [1],82%
same,Population Normal (%),HEK-293T; [1],83%
same,Population Pyknosed Nuclei (%),HEK-293T; [1],33%
same,Population Tubulin-Different-Phenotype (%),HEK-293T; [1],47%
same,Total Cell Count,HEK-293T; [1],566
same,Population Apoptotic (%),HEK-293T; [2],11%
same,Population Fragmented Nuclei (%),HEK-293T; [2],3%
same,Population Healthy Nuclei (%),HEK-293T; [2],83%
same,Population Hoechst High Intensity Objects (%),HEK-293T; [2],3%
same,Population Membrane Permeable-Phenotype (%),HEK-293T; [2],14%
same,Population Mitochondria Different-Phenotype (%),HEK-293T; [2],29%
same,Population Mitotic Cells (%),HEK-293T; [2],88%
same,Population Normal (%),HEK-293T; [2],96%
same,Population Pyknosed Nuclei (%),HEK-293T; [2],12%
same,Population Tubulin-Different-Phenotype (%),HEK-293T; [2],73%
same,Total Cell Count,HEK-293T; [2],888
same,Population Apoptotic (%),HEK-293T; [3],17%
same,Population Fragmented Nuclei (%),HEK-293T; [3],11%
same,Population Healthy Nuclei (%),HEK-293T; [3],73%
same,Population Hoechst High Intensity Objects (%),HEK-293T; [3],8%
same,Population Membrane Permeable-Phenotype (%),HEK-293T; [3],4%
same,Population Mitochondria Different-Phenotype (%),HEK-293T; [3],4%
same,Population Mitotic Cells (%),HEK-293T; [3],82%
same,Population Normal (%),HEK-293T; [3],91%
same,Population Pyknosed Nuclei (%),HEK-293T; [3],15%
same,Population Tubulin-Different-Phenotype (%),HEK-293T; [3],4%
same,Total Cell Count,HEK-293T; [3],791
same,Population Apoptotic (%),HEK-293T; [4],4%
same,Population Fragmented Nuclei (%),HEK-293T; [4],6%
same,Population Healthy Nuclei (%),HEK-293T; [4],89%
same,Population Hoechst High Intensity Objects (%),HEK-293T; [4],2%
same,Population Membrane Permeable-Phenotype (%),HEK-293T; [4],2%
same,Population Mitochondria Different-Phenotype (%),HEK-293T; [4],10%
same,Population Mitotic Cells (%),HEK-293T; [4],95%
same,Population Normal (%),HEK-293T; [4],97%
same,Population Pyknosed Nuclei (%),HEK-293T; [4],4%
same,Population Tubulin-Different-Phenotype (%),HEK-293T; [4],7%
same,Total Cell Count,HEK-293T; [4],1683
same,Population Apoptotic (%),HEK-293T; [5],27%
same,Population Fragmented Nuclei (%),HEK-293T; [5],16%
same,Population Healthy Nuclei (%),HEK-293T; [5],60%
same,Population Hoechst High Intensity Objects (%),HEK-293T; [5],11%
same,Population Membrane Permeable-Phenotype (%),HEK-293T; [5],21%
same,Population Mitochondria Different-Phenotype (%),HEK-293T; [5],9%
same,Population Mitotic Cells (%),HEK-293T; [5],72%
same,Population Normal (%),HEK-293T; [5],88%
same,Population Pyknosed Nuclei (%),HEK-293T; [5],23%
same,Population Tubulin-Different-Phenotype (%),HEK-293T; [5],65%
same,Total Cell Count,HEK-293T; [5],536
same,Population Apoptotic (%),HEK-293T; [6],12%
same,Population Fragmented Nuclei (%),HEK-293T; [6],6%
same,Population Healthy Nuclei (%),HEK-293T; [6],85%
same,Population Hoechst High Intensity Objects (%),HEK-293T; [6],5%
same,Population Mitochondria Different-Phenotype (%),HEK-293T; [6],16%
same,Population Mitotic Cells (%),HEK-293T; [6],87%
same,Population Normal (%),HEK-293T; [6],94%
same,Population Pyknosed Nuclei (%),HEK-293T; [6],7%
same,Population Tubulin-Different-Phenotype (%),HEK-293T; [6],83%
same,Total Cell Count,HEK-293T; [6],1100
same,Population Apoptotic (%),HEK-293T; [7],16%
same,Population Fragmented Nuclei (%),HEK-293T; [7],8%
same,Population Healthy Nuclei (%),HEK-293T; [7],85%
same,Population Hoechst High Intensity Objects (%),HEK-293T; [7],4%
same,Population Membrane Permeable-Phenotype (%),HEK-293T; [7],9%
same,Population Mitochondria Different-Phenotype (%),HEK-293T; [7],3%
same,Population Mitotic Cells (%),HEK-293T; [7],83%
same,Population Normal (%),HEK-293T; [7],95%
same,Population Pyknosed Nuclei (%),HEK-293T; [7],6%
same,Population Tubulin-Different-Phenotype (%),HEK-293T; [7],8%
same,Total Cell Count,HEK-293T; [7],922
same,Population Apoptotic (%),HEK-293T; [8],0%
same,Population Fragmented Nuclei (%),HEK-293T; [8],18%
same,Population Healthy Nuclei (%),HEK-293T; [8],79%
same,Population Hoechst High Intensity Objects (%),HEK-293T; [8],3%
same,Population Membrane Permeable-Phenotype (%),HEK-293T; [8],7%
same,Population Mitochondria Different-Phenotype (%),HEK-293T; [8],2%
same,Population Mitotic Cells (%),HEK-293T; [8],100%
same,Population Normal (%),HEK-293T; [8],96%
same,Population Pyknosed Nuclei (%),HEK-293T; [8],2%
same,Population Tubulin-Different-Phenotype (%),HEK-293T; [8],10%
same,Total Cell Count,HEK-293T; [8],2721
